Measured values published in ChEMBL document CHEMBL1139971, “RXR-LXR heterodimer modulators for the potential treatment of dyslipidemia” (Bioorg Med Chem Lett, 2007).
Active and inactive are the calls of the source. No cut-off for these calls is given here.

Experiments:
[1] = target: T1, Retinoic acid receptor RXR-alpha (Homo sapiens) (UniProt P19793); test: Activity at RXRalpha by GAL4DNA cotransfection assay relative to 5-((3-(1-ethyl-4,4,6-trimethyl-2-oxo-1,2,3,4-tetrahydroquinolin-7-yl)-4-(trifluoromethoxy)phenyl)methylene)thiazolidine-2,4-dione
T1 sequence (whole entry): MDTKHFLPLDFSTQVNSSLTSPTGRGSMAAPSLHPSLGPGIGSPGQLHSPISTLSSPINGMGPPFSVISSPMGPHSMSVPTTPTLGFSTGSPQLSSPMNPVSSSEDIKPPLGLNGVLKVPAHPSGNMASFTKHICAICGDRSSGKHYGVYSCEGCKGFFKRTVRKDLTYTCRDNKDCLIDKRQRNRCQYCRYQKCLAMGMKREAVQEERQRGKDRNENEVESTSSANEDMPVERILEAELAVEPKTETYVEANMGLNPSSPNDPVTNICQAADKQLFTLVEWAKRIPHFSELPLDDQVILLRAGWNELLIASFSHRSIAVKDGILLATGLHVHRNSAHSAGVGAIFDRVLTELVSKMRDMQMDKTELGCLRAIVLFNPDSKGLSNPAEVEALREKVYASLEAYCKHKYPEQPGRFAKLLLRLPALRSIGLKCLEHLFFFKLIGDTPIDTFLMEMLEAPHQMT
Outline: (§1)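 RXRα co-transfection assay using the yeast GAL4 DNA-binding domain fused to the RXRα ligand-binding domain, with a yeast promoter driving luciferase. EC50 is reported, and efficacy is given as % maximal activation versus the reference RXR agonist.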

[2] = Activity at RXR-LXR heterodimer in human THP1 cells assessed as induction of ABCA1 mRNA; format: cell-based; details: THP-1
[3] = target: T2, Retinoic acid receptor RXR-alpha (Homo sapiens, UniProt P19793); test: (§2) Activity at RXRalpha by GAL4DNA cotransfection assay; outline: as §1
T2 sequence (P19793 whole entry): T1 sequence (whole entry)

THP-1 = test: Activation of RXR-LXR heterodimer in human THP1 cells assessed as induction of ABCA1 mRNA relative to 5-((3-(1-ethyl-4,4,6-trimethyl-2-oxo-1,2,3,4-tetrahydroquinolin-7-yl)-4-(trifluoromethoxy)phenyl)methylene)thiazolidine-2,4-dione; format: cell-based; design: concentration or dose not given beside the values
[4] = Activity at RXR-PPARgamma heterodimer in primary human preadipocytes assessed as induction of adipocytes fatty acid binding protein by bDNA assay; format: cell-based
Homo sapiens [5] = organism: Homo sapiens; test: Activity at RXR-PPARgamma in primary human preadipocytes assessed as induction of adipocytes fatty acid binding protein by bDNA assay relative to 5-((3-(1-ethyl-4,4,6-trimethyl-2-oxo-1,2,3,4-tetrahydroquinolin-7-yl)-4-(trifluoromethoxy)phenyl)methylene)thiazolidine-2,4-dione; format: cell-based
[6] = target: T1, Retinoic acid receptor RXR-alpha (Homo sapiens); test: as §2; outline: as §1
Rattus norvegicus [7] = test: Effect on serum triglyceride level in high cholesterol diet fed Sprague-Dawley rat at 3 mg/kg, po after 8 days relative to control; format: functional
Outline: (§3)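 Male Sprague–Dawley rats were fed a high-cholesterol atherogenic diet ad libitum. After 6 days on the diet, oral dosing began at 0.3, 1, 3 or 10 mg/kg in 15% hydroxypropyl β-cyclodextrin, pH 10, for 8 days total. Serum total cholesterol, HDL-C, LDL-C and triglycerides and plasma Cmax were measured. Groups are compared with vehicle as mean ± SEM by one-way ANOVA with Dunnett's test.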

Rattus norvegicus [8] = test: Effect on serum HDL-C level in high cholesterol diet fed Sprague-Dawley rat at 10 mg/kg, po after 8 days relative to control; format: functional; outline: as §3
Rattus norvegicus [9] = test: Effect on serum triglyceride level in high cholesterol diet fed Sprague-Dawley rat at 0.3 mg/kg, po after 8 days relative to control; format: functional; outline: as §3
Rattus norvegicus [10] = test: Effect on serum LDL-C level in high cholesterol diet fed Sprague-Dawley rat at 10 mg/kg, po after 8 days relative to control; format: functional; outline: as §3
Rattus norvegicus [11] = test: Effect on serum HDL-C level in high cholesterol diet fed Sprague-Dawley rat at 3 mg/kg, po after 8 days relative to control; format: functional; outline: as §3
[12] = Oral bioavailability in Sprague-Dawley rat at 3 mg/kg; format: ADME, organism-based; details: in vivo
Outline: (§4)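 Sprague–Dawley rats dosed at 3 mg/kg in 10% hydroxypropyl β-cyclodextrin (pH 10). Oral bioavailability, Cmax, AUC and terminal half-life were taken from the plasma profile.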

Rattus norvegicus [13] = test: Effect on serum cholesterol level in high cholesterol diet fed Sprague-Dawley rat at 3 mg/kg, po after 8 days relative to control; format: functional; outline: as §3
Rattus norvegicus [14] = test: Effect on serum LDL-C level in high cholesterol diet fed Sprague-Dawley rat at 3 mg/kg, po after 8 days relative to control; format: functional; outline: as §3
Rattus norvegicus [15] = test: Effect on serum triglyceride level in high cholesterol diet fed Sprague-Dawley rat at 10 mg/kg, po after 8 days relative to control; format: functional; outline: as §3
Rattus norvegicus [16] = test: Effect on serum cholesterol level in high cholesterol diet fed Sprague-Dawley rat at 0.3 mg/kg, po after 8 days relative to control; format: functional; outline: as §3
Rattus norvegicus [17] = test: Effect on serum LDL-C level in high cholesterol diet fed Sprague-Dawley rat at 1 mg/kg, po after 8 days relative to control; format: functional; outline: as §3
Rattus norvegicus [18] = test: Effect on serum LDL-C level in high cholesterol diet fed Sprague-Dawley rat at 0.3 mg/kg, po after 8 days relative to control; format: functional; outline: as §3
Mus musculus = organism: Mus musculus; test: Decrease in blood glucose level in db/db mouse after 11 days; format: functional, organism-based
Outline: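 db/db mice, a diabetes model, were treated for 11 days and blood glucose was monitored.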

Rattus norvegicus [19] = test: Effect on serum cholesterol level in high cholesterol diet fed Sprague-Dawley rat at 1 mg/kg, po after 8 days relative to control; format: functional; outline: as §3
[20] = Cmax in high cholesterol diet fed Sprague-Dawley rat at 10 mg/kg, po; format: ADME, organism-based; design: dose 10 mg/kg, route oral; details: in vivo; outline: as §3
Rattus norvegicus [21] = test: Effect on serum HDL-C level in high cholesterol diet fed Sprague-Dawley rat at 1 mg/kg, po after 8 days relative to control; format: functional; outline: as §3
[22] = Half life in Sprague-Dawley rat at 3 mg/kg; format: ADME, organism-based; design: dose 3 mg/kg; details: in vivo; outline: as §4
[23] = AUC in Sprague-Dawley rat at 3 mg/kg; format: ADME, organism-based; design: dose 3 mg/kg; details: plasma; outline: as §4
Rattus norvegicus [24] = test: Effect on serum HDL-C level in high cholesterol diet fed Sprague-Dawley rat at 0.3 mg/kg, po after 8 days relative to control; format: functional; outline: as §3
[25] = Cmax in Sprague-Dawley rat at 3 mg/kg; format: ADME, organism-based; design: dose 3 mg/kg; details: in vivo; outline: as §4
[26] = Cmax in high cholesterol diet fed Sprague-Dawley rat at 0.3 mg/kg, po; format: ADME, organism-based; design: dose 0.3 mg/kg, route oral; details: in vivo; outline: as §3
Rattus norvegicus [27] = test: Effect on serum cholesterol level in high cholesterol diet fed Sprague-Dawley rat at 10 mg/kg, po after 8 days relative to control; format: functional; outline: as §3
Rattus norvegicus [28] = test: Effect on serum triglyceride level in high cholesterol diet fed Sprague-Dawley rat at 1 mg/kg, po after 8 days relative to control; format: functional; outline: as §3
Homo sapiens [29] = organism: Homo sapiens; test: Activity at RXR-PPARgamma in primary human preadipocytes assessed as induction of adipocytes fatty acid binding protein by bDNA assay relative to rosiglitazone; format: cell-based

Compound `CCn1c(=O)c2c(c3cc(-c4cc(/C=C/C(=O)O)ccc4OC(F)(F)F)ccc31)CCC2` has an Activity [1] of 125%, an EC50 [2] greater than 3000 nM and an EC50 [3] of 96.6 nM.

Work on `CCN1C(=O)CN(C(C)C)c2cc(C)c(-c3cc(/C=C/C(=O)O)ccc3OC(F)(F)F)cc21` yielded an EC50 [2] greater than 3000 nM.

Compound `CCN1C(=O)CC(C)(C)c2cc(C)c(-c3cc(/C=C/C(=O)O)ccc3OC)cc21` has an EC50 [2] of 975 nM.

In the case of `CCN1C(=O)CC(C)(C)c2cc(C)c(-c3ccc(/C=C/C(=O)O)s3)cc21`, the EC50 [2] is reported as greater than 3000 nM and the EC50 [3] is reported as 1200 nM.

`Cc1cc2c(cc1-c1cc(/C=C/C(=O)O)ccc1OCC(F)(F)F)N(C(C)C)C(=O)CC2(C)C` gave an Activity [1] of 64%, an Activity (THP-1) of 32% and an EC50 [4] greater than 3000 nM. For the same compound, the EC50 [2] was 44 nM, the EC50 [3] was 18.3 nM and the Activity (Homo sapiens [5]) was 149%.

`Cc1cc2c(cc1-c1cc(/C=C/C(=O)O)ccc1OC(F)(F)F)N(C)C(=O)CC2(C)C` gave an Activity (THP-1) of 56%, an EC50 [2] of 200 nM and an EC50 [3] of 24.3 nM.

For `CCN1C(=O)CC(C)(C)c2cc(C)c(-c3cc(/C=C/C(=O)O)ccc3OC(F)(F)F)cc21`, the Activity (THP-1) was 81%, the EC50 [2] was 3.6 nM and the EC50 [3] was 1.8 nM.

Compound `CCN1C(=O)OC(C)(C)c2cc(C)c(-c3cc(/C=C/C(=O)O)ccc3OC(F)(F)F)cc21` has an EC50 [2] greater than 3000 nM.

Work on `CCN1C(=O)CC(C)(C)c2cc(C)c(-c3ccc(/C=C/C(=O)O)o3)cc21` yielded an EC50 [2] greater than 3000 nM and an EC50 [3] greater than 10000 nM.

For `Cc1cc2c(cc1-c1cc(/C=C/C(=O)O)ccc1OC(F)(F)F)NC(=O)CC2(C)C`, the EC50 [2] was greater than 3000 nM and the Activity [6] was “inactive”.

With `CCCN1C(=O)CC(C)(C)c2cc(C)c(-c3cc(/C=C/C(=O)O)ccc3OC(F)(F)F)cc21` the Activity [1] was 83%, the EC50 [4] was 131 nM and the EC50 [2] was greater than 3000 nM. It also gave an EC50 [3] of 2.1 nM.

With `CCN1C(=O)CC(C)(C)c2cc(C)c(-c3cc(/C=C/C(=O)O)ccc3OCC(F)(F)F)cc21` the Activity (Rattus norvegicus [7]) was 249 mg/dL, the Activity (Rattus norvegicus [8]) was 41 mg/dL and the Activity (Rattus norvegicus [9]) was 341 mg/dL. For the same compound, the Activity (Rattus norvegicus [10]) was 126 mg/dL, the Activity (Rattus norvegicus [11]) was 34 mg/dL and the bioavailability [12] was 51%. For the same compound, the Activity [1] was 76%, the Activity (THP-1) was 60% and the Activity (Rattus norvegicus [13]) was 302 mg/dL. The Activity (Rattus norvegicus [14]) was 102 mg/dL, the Activity (Rattus norvegicus [15]) was 175 mg/dL and the Activity (Rattus norvegicus [16]) was 382 mg/dL. For the same compound, the Activity (Rattus norvegicus [17]) was 151 mg/dL, the Activity (Rattus norvegicus [18]) was 134 mg/dL and the Activity (Mus musculus) was “inactive”. The EC50 [4] was greater than 3000 nM, the Activity (Rattus norvegicus [19]) was 440 mg/dL and the EC50 [2] was 296 nM. It also gave a Cmax [20] of 2120 ng/mL, an EC50 [3] of 67.3 nM and an Activity (Rattus norvegicus [21]) of 38 mg/dL. For the same compound, the half-life [22] was 4.6 h, the AUC [23] was 5520 ng·h/mL and the Activity (Rattus norvegicus [24]) was 16 mg/dL. It also gave a Cmax [25] of 844 ng/mL, a Cmax [26] of 61 ng/mL and an Activity (Rattus norvegicus [27]) of 349 mg/dL. It also gave an Activity (Rattus norvegicus [28]) of 182 mg/dL.

`CCN1C(=O)C(C)Oc2cc(C)c(-c3cc(/C=C/C(=O)O)ccc3OC(F)(F)F)cc21` (stereo not drawn) showed an EC50 [2] greater than 3000 nM.

In the case of `CCN1C(=O)CC(C)(C)c2cc(C)c(-c3ccc(/C=C/C(=O)O)cc3OC(F)(F)F)cc21`, the EC50 [2] is reported as greater than 3000 nM.

`Cc1cc2c(cc1-c1cc(/C=C/C(=O)O)ccc1OC(F)(F)F)N(CC(F)(F)F)C(=O)CC2(C)C` gave an Activity [1] of 94%, an EC50 [4] of 126 nM and an EC50 [2] greater than 3000 nM. For the same compound, the EC50 [3] was 1.8 nM.

`CCN1C(=O)C(C)(C)Oc2cc(C)c(-c3cc(/C(C)=C/C(=O)O)ccc3OC(F)(F)F)cc21` showed an Activity [1] of 86%, an Activity (THP-1) of 76% and an EC50 [4] greater than 3000 nM. It also gave an EC50 [2] of 163 nM and an Activity (Homo sapiens [5]) of 240%.

In the case of `CCN1C(=O)CC(C)(C)c2cc(C)c(-c3cc(/C=C4\SC(=O)NC4=O)ccc3OC(F)(F)F)cc21`, the Activity (Homo sapiens [29]) is reported as 25%, the Activity (Rattus norvegicus [17]) is reported as 126 mg/dL and the EC50 [4] is reported as 139 nM. For the same compound, the Activity (Rattus norvegicus [19]) was 371 mg/dL, the EC50 [2] was 180 nM and the EC50 [3] was 0.9 nM. It also gave an Activity (Rattus norvegicus [21]) of 41 mg/dL and an Activity (Rattus norvegicus [28]) of 216 mg/dL.

Compound `CCN1C(=O)C(C)(C)Oc2cc(C)c(-c3cc(/C=C/C(=O)O)ccc3OC(F)(F)F)cc21` has an Activity [1] of 78%, an Activity (THP-1) of 79% and an EC50 [2] of 39.7 nM. For the same compound, the EC50 [3] was 173 nM.

Work on `Cc1cc2c(cc1-c1cc(/C=C/C(=O)O)ccc1OC(F)(F)F)N(C(C)C)C(=O)CC2(C)C` yielded an Activity (THP-1) of 70% and an EC50 [2] of 10 nM.

For `CCn1c(=O)c2c(c3ccc(-c4cc(/C=C/C(=O)O)ccc4OC(F)(F)F)cc31)CCC2`, the EC50 [2] was greater than 3000 nM and the EC50 [3] was 1600 nM.
